The source of these data is ChEMBL document CHEMBL3608243, “Synthesis of novel cationic spermine-conjugated phosphotriester oligonucleotide for improvement of cell membrane permeability” (Bioorg Med Chem Lett, 2015).

In one data set the test system is A549. Put plainly: Permeability in human A549 cells assessed as relative fluorescence intensity at 10 uM incubated for 8 hrs at 37 degC in presence of serum free medium by spectrofluorometry. The format is ADME, cell-based. The following applies: a549, 8 h. The method, boiled down:
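A549 cells exposed to TAMRA-labeled oligonucleotides (in 10 mM Tris–HCl, 1 mM EDTA, pH 8) without transfection reagent; after incubation, PBS wash, lysis and lysate fluorescence read on a spectrofluorometer; n = 4.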

Data set [1] is described as follows: Stability assessed as snake venom phosphodiesterase-mediated compound degradation at 5 nmol incubated for 180 mins by reversed-phase HPLC method. The format is ADME. The settings on record: serpentes, 3 h. The method, boiled down: (§1)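 Dimers incubated with snake venom phosphodiesterase or in 10% fetal bovine serum, then reactions analysed by reversed-phase HPLC; peak areas of intact dimer used to give the fraction of intact dimer over time.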

A further data set relates to Serum. The data set is described as follows: Stability in 10% FBS assessed as compound degradation at 5 nmol incubated for 180 mins by reversed-phase HPLC method. The format is ADME, cell-free, Bos taurus. The following applies: cattle, 3 h. In outline: as §1
A short description of data set [2]: Stability in 28% NH3 aq, 55 degC incubated for 8 hrs assessed as compound degradation in to PDE dimer d(TpT) by reversed-phase HPLC method. It is filed as physicochemical. The method, boiled down: (§2)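 Untreated and treated dimers compared by reversed-phase HPLC on a C18 column, eluted with a linear 5–25% acetonitrile gradient over 20 min in 50 mM triethylammonium acetate, pH 7.0.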

Data set [3] can be described thus: Stability in 28% NH3 aq, incubated for 2 hrs at room temperature assessed as compound degradation by reversed-phase HPLC method. It is filed as physicochemical. In outline:
as §2

Data set [4] in a line: Solubility in water. The format is physicochemical. The settings on record: buffer.

SMILES strings stand for the structures.

For the compound `CCOP(=O)(OC[C@H]1O[C@@H](n2cc(C)c(=O)[nH]c2=O)C[C@@H]1OP(=O)(OCC)OC[C@H]1O[C@@H](n2cc(C)c(=O)[nH]c2=O)C[C@@H]1OP(=O)(OCC)OC[C@H]1O[C@@H](n2cc(C)c(=O)[nH]c2=O)C[C@@H]1OP(=O)(OCC)OC[C@H]1O[C@@H](n2cc(C)c(=O)[nH]c2=O)C[C@@H]1OP(=O)(OCC)OC[C@H]1O[C@@H](n2cc(C)c(=O)[nH]c2=O)C[C@@H]1OP(=O)(OCC)OC[C@H]1O[C@@H](n2cc(C)c(=O)[nH]c2=O)C[C@@H]1OP(=O)(OCC)OC[C@H]1O[C@@H](n2cc(C)c(=O)[nH]c2=O)C[C@@H]1OP(=O)(OCC)OC[C@H]1O[C@@H](n2cc(C)c(=O)[nH]c2=O)C[C@@H]1OP(=O)(OCC)OC[C@H]1O[C@@H](n2cc(C)c(=O)[nH]c2=O)C[C@@H]1OP(=O)(O)OCCC(O)COCCCNC(=O)c1ccc(C(=O)O)c(C2=C3C=CC(=[N+](C)C)C=C3OC3C=C(N(C)C)C=CC23)c1)O[C@H]1C[C@H](n2cc(C)c(=O)[nH]c2=O)O[C@@H]1COP(=O)(O)O` (stereo partly drawn), the Flu intensity in the data set with A549 amounted to 16.
As to `Cc1cn([C@H]2C[C@H](OP(=O)(O)OC[C@H]3O[C@@H](n4cc(C)c(=O)[nH]c4=O)C[C@@H]3O)[C@@H](CO)O2)c(=O)[nH]c1=O`, the Stability entry (in data set [1]; in the data set on Serum) was “Unstable” each time.
As to `CCOP(=O)(OC[C@H]1O[C@@H](n2cc(C)c(=O)[nH]c2=O)C[C@@H]1O)O[C@H]1C[C@H](n2cc(C)c(=O)[nH]c2=O)O[C@@H]1CO` (stereo partly drawn), the Stability entry (in data set [2]; in data set [3]; in data set [1]; with Serum) was “Stable” each time.
Consider `COP(=O)(OC[C@H]1O[C@@H](n2cc(C)c(=O)[nH]c2=O)C[C@@H]1O)O[C@H]1C[C@H](n2cc(C)c(=O)[nH]c2=O)O[C@@H]1CO` (stereo partly drawn), for which the Stability entry in data set [2] and in data set [3] was “Unstable” each time.
For the compound `Cc1cn([C@H]2C[C@H](OP(=O)(O)OC[C@H]3O[C@@H](n4cc(C)c(=O)[nH]c4=O)C[C@@H]3OP(=O)(O)OC[C@H]3O[C@@H](n4cc(C)c(=O)[nH]c4=O)C[C@@H]3OP(=O)(O)OC[C@H]3O[C@@H](n4cc(C)c(=O)[nH]c4=O)C[C@@H]3OP(=O)(O)OC[C@H]3O[C@@H](n4cc(C)c(=O)[nH]c4=O)C[C@@H]3OP(=O)(O)OC[C@H]3O[C@@H](n4cc(C)c(=O)[nH]c4=O)C[C@@H]3OP(=O)(O)OC[C@H]3O[C@@H](n4cc(C)c(=O)[nH]c4=O)C[C@@H]3OP(=O)(O)OC[C@H]3O[C@@H](n4cc(C)c(=O)[nH]c4=O)C[C@@H]3OP(=O)(O)OC[C@H]3O[C@@H](n4cc(C)c(=O)[nH]c4=O)C[C@@H]3OP(=O)(O)OC[C@H]3O[C@@H](n4cc(C)c(=O)[nH]c4=O)C[C@@H]3OP(=O)(O)OCCC(O)COCCCNC(=O)c3ccc(C(=O)O)c(C4=C5C=CC(=[N+](C)C)C=C5OC5C=C(N(C)C)C=CC45)c3)[C@@H](COP(=O)(O)O)O2)c(=O)[nH]c1=O` (stereo partly drawn), the Flu intensity in the data set with A549 stood at 1.
Regarding `CCOP(=O)(OC[C@H]1O[C@@H](n2cc(C)c(=O)[nH]c2=O)C[C@@H]1OP(=O)(OCC)OC[C@H]1O[C@@H](n2cc(C)c(=O)[nH]c2=O)C[C@@H]1OP(=O)(OCC)OC[C@H]1O[C@@H](n2cc(C)c(=O)[nH]c2=O)C[C@@H]1OP(=O)(OCC)OC[C@H]1O[C@@H](n2cc(C)c(=O)[nH]c2=O)C[C@@H]1OP(=O)(OCC)OC[C@H]1O[C@@H](n2cc(C)c(=O)[nH]c2=O)C[C@@H]1OP(=O)(OCC)OC[C@H]1O[C@@H](n2cc(C)c(=O)[nH]c2=O)C[C@@H]1OP(=O)(OCC)OC[C@H]1O[C@@H](n2cc(C)c(=O)[nH]c2=O)C[C@@H]1OP(=O)(OCC)OC[C@H]1O[C@@H](n2cc(C)c(=O)[nH]c2=O)C[C@@H]1OP(=O)(OCC)OC[C@H]1O[C@@H](n2cc(C)c(=O)[nH]c2=O)C[C@@H]1OP(=O)(O)OCCC(O)COCCCNC(=O)c1ccc(C(=O)O)c(C2=C3C=CC(=[N+](C)C)C=C3OC3C=C(N(C)C)C=CC23)c1)O[C@H]1C[C@H](n2cc(C)c(=O)[nH]c2=O)O[C@@H]1COP(=O)(O)OCCCCNCCCNCCCCNCCCNCCCCO` (stereo partly drawn), the solubility entry in data set [4] was “soluble”. In addition, in the data set on A549, the Flu intensity came to 33.1.
Regarding `Cc1cn([C@H]2C[C@H](OP(=O)(O)OC[C@H]3O[C@@H](n4cc(C)c(=O)[nH]c4=O)C[C@@H]3OP(=O)(O)OC[C@H]3O[C@@H](n4cc(C)c(=O)[nH]c4=O)C[C@@H]3OP(=O)(O)OC[C@H]3O[C@@H](n4cc(C)c(=O)[nH]c4=O)C[C@@H]3OP(=O)(O)OC[C@H]3O[C@@H](n4cc(C)c(=O)[nH]c4=O)C[C@@H]3OP(=O)(O)OC[C@H]3O[C@@H](n4cc(C)c(=O)[nH]c4=O)C[C@@H]3OP(=O)(O)OC[C@H]3O[C@@H](n4cc(C)c(=O)[nH]c4=O)C[C@@H]3OP(=O)(O)OC[C@H]3O[C@@H](n4cc(C)c(=O)[nH]c4=O)C[C@@H]3OP(=O)(O)OC[C@H]3O[C@@H](n4cc(C)c(=O)[nH]c4=O)C[C@@H]3OP(=O)(O)OC[C@H]3O[C@@H](n4cc(C)c(=O)[nH]c4=O)C[C@@H]3OP(=O)(O)OCCC(O)COCCCNC(=O)c3ccc(C(=O)O)c(C4=C5C=CC(=[N+](C)C)C=C5OC5C=C(N(C)C)C=CC45)c3)[C@@H](COP(=O)(O)OCCCCNCCCNCCCCNCCCNCCCCO)O2)c(=O)[nH]c1=O` (stereo partly drawn), the Flu intensity in the data set on A549 was 5.45.
